Assays:
Adenosine receptor A2a [1] = molecular target: T1, Adenosine receptor A2a (Homo sapiens, UniProt P29274); assay: Displacement of [3H]CGS-21680 binding to Adenosine A2 receptor expressed in CHO cells; format: cell-based
Adenosine receptor A2a [2] = molecular target: T1, Adenosine receptor A2a; assay: Inhibition of [3H]CGS-21680 binding to Adenosine A2A receptor expressed in CHO cells; format: cell-based; set-up: concentration or dose not given beside the values; settings: concentration not given here
Adenosine receptor A3 [3] = molecular target: T2, Adenosine receptor A3 (Homo sapiens, UniProt P0DMS8); assay: Displacement of [125I]AB-MECA binding to Adenosine A3 receptor expressed in CHO cells; format: cell-based
T2 sequence (P0DMS8 whole entry): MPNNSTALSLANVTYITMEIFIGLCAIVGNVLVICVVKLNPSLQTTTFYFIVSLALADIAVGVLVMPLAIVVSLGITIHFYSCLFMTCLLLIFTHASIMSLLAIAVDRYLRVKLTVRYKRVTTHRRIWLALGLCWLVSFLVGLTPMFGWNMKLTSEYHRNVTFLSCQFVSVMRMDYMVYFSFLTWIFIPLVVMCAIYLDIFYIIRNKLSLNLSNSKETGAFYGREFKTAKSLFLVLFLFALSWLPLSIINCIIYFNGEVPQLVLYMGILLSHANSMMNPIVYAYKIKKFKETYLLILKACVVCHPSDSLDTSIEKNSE

Adenosine receptor A1 = molecular target: T3, Adenosine receptor A1 (Homo sapiens, UniProt P30542); assay: Displacement of [3H]CHA binding to Adenosine A1 receptor expressed in CHO cells; format: cell-based
T3 sequence (P30542 whole entry): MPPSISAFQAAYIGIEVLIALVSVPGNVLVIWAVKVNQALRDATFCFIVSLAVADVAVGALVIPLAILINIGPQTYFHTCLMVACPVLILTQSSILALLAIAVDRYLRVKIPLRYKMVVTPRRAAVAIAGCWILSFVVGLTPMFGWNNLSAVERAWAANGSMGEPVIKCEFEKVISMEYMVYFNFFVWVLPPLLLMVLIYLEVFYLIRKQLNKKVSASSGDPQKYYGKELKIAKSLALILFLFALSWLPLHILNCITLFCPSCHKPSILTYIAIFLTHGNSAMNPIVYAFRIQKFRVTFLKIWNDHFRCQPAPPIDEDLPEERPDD
Summary of the method: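 Human A1-transfected CHO membranes (adenosine deaminase-treated), 50 µg protein, incubated 120 min at 25 °C in 50 mM Tris HCl pH 7.4 with 1 nM [3H]-CHA and 6-8 agonist concentrations; nonspecific binding with 10 µM CHA. Filtration through GF/B filters, scintillation counting; Ki from IC50 via Cheng-Prusoff; geometric mean with confidence limits.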

[4] = molecular target: Adenosine receptors; A1 & A3 (Homo sapiens) (UniProt P30542+P0DMS8); assay: Ratio of binding affinity for Adenosine A1 and Adenosine A3 receptors; format: protein assay
Adenosine receptor A3 [5] = molecular target: T2, Adenosine receptor A3; assay: Inhibition of (10 uM) forskolin-mediated cAMP production in CHO cells expressing human Adenosine A3 receptor; format: functional, cell-based
[6] = molecular target: Adenosine receptors; A2a & A3 (Homo sapiens) (UniProt P0DMS8+P29274); assay: Ratio of binding affinity for Adenosine A2A and Adenosine A3 receptors; format: protein assay
Summary of the method: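 Ki ratio of two competition binding assays on adenosine deaminase-treated membranes of CHO cells expressing human receptors (50 µg protein). […] A3: 1 nM [125I]-AB-MECA, 120 min, 4 °C, duplicates. Filtration read-out; Ki by Cheng-Prusoff.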

T1 sequence (P29274 whole entry): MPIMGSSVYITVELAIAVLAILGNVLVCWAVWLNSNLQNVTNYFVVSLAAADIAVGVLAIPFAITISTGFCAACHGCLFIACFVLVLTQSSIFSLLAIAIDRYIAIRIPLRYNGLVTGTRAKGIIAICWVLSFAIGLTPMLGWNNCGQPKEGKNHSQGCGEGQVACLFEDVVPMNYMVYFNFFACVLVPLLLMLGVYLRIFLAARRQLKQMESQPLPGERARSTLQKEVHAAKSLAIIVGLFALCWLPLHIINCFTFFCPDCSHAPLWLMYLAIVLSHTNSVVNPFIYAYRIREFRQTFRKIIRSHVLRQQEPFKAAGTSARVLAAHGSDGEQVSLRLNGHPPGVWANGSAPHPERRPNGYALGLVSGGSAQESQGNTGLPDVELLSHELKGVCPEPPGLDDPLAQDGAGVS
Adenosine receptors; A2a & A3 (Homo sapiens), sequence (P29274 whole entry, looked up, one chain of several): as the sequence (P29274 whole entry) above

SMILES	Ki (Adenosine receptor A2a [1]) [nM]	inhibition (Adenosine receptor A2a [2]) [%]	Ki (Adenosine receptor A3 [3]) [nM]	Ki (Adenosine receptor A1) [nM]	Ratio [4]	IC50 (Adenosine receptor A3 [5]) [nM]	Ratio [6]
CCNC(=O)[C@H]1OC(n2cnc3c(NC(=O)Nc4ccc(S(=O)(=O)N5CCCC5)cc4)ncnc32)C(O)C1O (single isomer, unassigned)	> 1000	23	22	–	–	–	–
CCNC(=O)[C@H]1OC(n2cnc3c(NC(=O)Nc4ccc(S(=O)(=O)N5CCCCC5)cc4)ncnc32)C(O)C1O (single isomer, unassigned)	> 1000	15	–	–	–	–	–
CCNC(=O)[C@H]1OC(n2cnc3c(NC(=O)Nc4ccc(S(=O)(=O)N5CC=CC5)cc4)ncnc32)C(O)C1O (single isomer, unassigned)	> 1000	17	19	250	13.2	–	–
CCNC(=O)[C@H]1OC(n2cnc3c(NC(=O)Nc4ccc(S(=O)(=O)NC5CCCCC5)cc4)ncnc32)C(O)C1O (single isomer, unassigned)	> 1000	25	–	350	–	–	–
C=CCN(CC=C)S(=O)(=O)c1ccc(NC(=O)Nc2ncnc3c2ncn3C2O[C@H](C(=O)NCC)C(O)C2O)cc1 (single isomer, unassigned)	> 1000	15	10	380	38	65	–
CCNC(=O)[C@H]1OC(n2cnc3c(NC(=O)Nc4ccc(S(=O)(=O)NC56CC7CC(CC(C7)C5)C6)cc4)ncnc32)C(O)C1O (single isomer, unassigned)	> 1000	31	35	240	7.5	–	–
C=CCN(C)S(=O)(=O)c1ccc(NC(=O)Nc2ncnc3c2ncn3C2O[C@H](C(=O)NCC)C(O)C2O)cc1 (single isomer, unassigned)	> 1000	10	10	–	–	42	–
CCNC(=O)[C@H]1OC(n2cnc3c(NC(=O)Nc4ccc(S(=O)(=O)N(CCCl)CCCl)cc4)ncnc32)C(O)C1O (single isomer, unassigned)	> 1000	27	23	730	31.7	–	–
CCNC(=O)[C@H]1OC(n2cnc3c(NC(=O)Nc4ccc(S(=O)(=O)NC5CCCC5)cc4)ncnc32)C(O)C1O (single isomer, unassigned)	> 1000	19	24	415	17.3	–	–
CCNC(=O)[C@H]1OC(n2cnc3c(NC(=O)Nc4ccc(S(=O)(=O)N5CCOCC5)cc4)ncnc32)C(O)C1O (single isomer, unassigned)	> 1000	20	20	725	36.2	–	–
CCNC(=O)[C@H]1OC(n2cnc3c(NC(=O)Nc4ccc(S(=O)(=O)NC(C)(C)C)cc4)ncnc32)C(O)C1O (single isomer, unassigned)	> 1000	32	20	250	12.5	–	–
CCNC(=O)[C@H]1OC(n2cnc3c(NC(=O)Nc4ccc(S(=O)(=O)N(CC)CC)cc4)ncnc32)C(O)C1O (single isomer, unassigned)	> 1000	28	–	–	–	–	–
CCNC(=O)[C@H]1OC(n2cnc3c(NC(=O)Nc4ccc(S(=O)(=O)N(C)C)cc4)ncnc32)C(O)C1O (single isomer, unassigned)	> 1000	21	–	280	–	–	–
CCNC(=O)[C@H]1OC(n2cnc3c(NC(=O)Nc4ccc(S(=O)(=O)N(C)C(C)C)cc4)ncnc32)C(O)C1O (single isomer, unassigned)	–	13	–	–	–	–	–
CCNC(=O)[C@H]1OC(n2cnc3c(NC(=O)Nc4ccc(S(=O)(=O)Nc5ccc(OC)cc5)cc4)ncnc32)C(O)C1O (single isomer, unassigned)	> 1000	34	–	280	–	–	–
CCCNS(=O)(=O)c1ccc(NC(=O)Nc2ncnc3c2ncn3C2O[C@H](C(=O)NCC)C(O)C2O)cc1 (single isomer, unassigned)	> 1000	31	25	290	11.6	–	–
CCNC(=O)[C@H]1OC(n2cnc3c(NC(=O)Nc4ccc(S(=O)(=O)NCc5ccccc5)cc4)ncnc32)C(O)C1O (single isomer, unassigned)	> 1000	30	–	300	–	–	–
CCCCCNS(=O)(=O)c1ccc(NC(=O)Nc2ncnc3c2ncn3C2O[C@H](C(=O)NCC)C(O)C2O)cc1 (single isomer, unassigned)	> 1000	32	80	445	5.56	–	–
CCNC(=O)[C@H]1OC(n2cnc3c(NC(=O)Nc4ccc(S(=O)(=O)NCC)cc4)ncnc32)C(O)C1O (single isomer, unassigned)	> 1000	34	23	250	10.9	–	–
CCNC(=O)[C@H]1O[C@@H](n2cnc3c(NC(=O)Nc4ccc(S(N)(=O)=O)cc4)ncnc32)C(O)C1O (single isomer, unassigned)	95.2	–	14.8	30.1	2.03	81	6.43
CCCN(CCC)S(=O)(=O)c1ccc(NC(=O)Nc2ncnc3c2ncn3C2O[C@H](C(=O)NCC)C(O)C2O)cc1 (single isomer, unassigned)	> 1000	15	14	350	25	–	–

Reference: ChEMBL document CHEMBL1138800, “Synthesis and biological evaluation of novel N6-[4-(substituted)sulfonamidophenylcarbamoyl]adenosine-5'-uronamides as A3 adenosine receptor agonists” (J Med Chem, 2004)
